Data published in ChEMBL document CHEMBL4177755, “Combating Drug-Resistant Fungi with Novel Imperfectly Amphipathic Palindromic Peptides” (J Med Chem, 2018).
Values after ≈ are worked out from the molar mass of the structure shown. Active and inactive are the calls of the source. The rule behind the calls is not given here.

What was measured:
[1] = tested on: Candida albicans; test: Antifungal activity against Candida albicans cgmcc 2.2086 after 48 hrs by broth microdilution method; assay type: functional; conditions: cgmcc 2.2086, 48 h
Outline: (§1)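 Modified CLSI M27-A2 broth microdilution. Yeast at (0.5−1) × 10^3 CFU/mL in MOPS-buffered RPMI 1640 was mixed 1:1 with peptide serially diluted in 0.2% BSA and incubated 48 h at 28 °C. Absorbance was read at 492 nm; MIC is the lowest concentration inhibiting 95% of growth. Triplicate, three biological replicates.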

[2] = tested on: Candida albicans; test: Antifungal activity against Candida albicans SP3931 after 48 hrs by broth microdilution method; assay type: functional; conditions: SP3931, 48 h; outline: as §1
[3] = tested on: Candida albicans; test: Antifungal activity against Candida albicans SP3903 after 48 hrs by broth microdilution method; assay type: functional; conditions: SP3903, 48 h; outline: as §1
[4] = tested on: Candida albicans; test: Antifungal activity against Candida albicans SP3902 after 48 hrs by broth microdilution method; assay type: functional; conditions: SP3902, 48 h; outline: as §1
[5] = tested on: Candida albicans; test: Antifungal activity against Candida albicans SP3876 after 48 hrs by broth microdilution method; assay type: functional; conditions: SP3876, 48 h; outline: as §1
[6] = tested on: Candida albicans; test: Antifungal activity against Candida albicans isolated from alveolar fluid after 48 hrs by broth microdilution method; assay type: functional; outline: as §1
[7] = tested on: Candida albicans; test: Antifungal activity against fluconazole-resistant Candida albicans 56452 after 48 hrs by broth microdilution method; assay type: functional; conditions: Candida albicans, 56452, 48 h; outline: as §1
[8] = tested on: Candida albicans; test: Antifungal activity against fluconazole-resistant Candida albicans 56214 after 48 hrs by broth microdilution method; assay type: functional; conditions: Candida albicans, 56214, 48 h; outline: as §1
[9] = tested on: Candida albicans; test: Antifungal activity against Candida albicans 14936 after 48 hrs by broth microdilution method; assay type: functional; conditions: Candida albicans, 14936, 48 h; outline: as §1
[10] = tested on: Candida albicans; test: Antifungal activity against fluconazole-resistant Candida albicans 17546 after 48 hrs by broth microdilution method; assay type: functional; conditions: Candida albicans, 17546, 48 h; outline: as §1
[11] = tested on: Candida tropicalis; test: Antifungal activity against Candida tropicalis cgmcc 2.1975 after 48 hrs by broth microdilution method; assay type: functional; conditions: cgmcc 2.1975, 48 h
Outline: (§2)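 Modified CLSI M27-A2 broth microdilution. Yeast were suspended in MOPS-buffered RPMI 1640 at a final (0.5−1) × 10^3 CFU/mL and mixed 1:1 with peptide serially diluted in 0.2% BSA. Plates were incubated 48 h at 28 °C and read at A492. MIC is the lowest concentration giving 95% inhibition. Run in triplicate with three biological replicates.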

[12] = tested on: Pichia kudriavzevii; test: Antifungal activity against Candida krusei cgmcc 2.1857 after 48 hrs by broth microdilution method; assay type: functional; conditions: cgmcc 2.1857, 48 h; outline: as §2
[13] = tested on: Candida parapsilosis; test: Antifungal activity against Candida parapsilosis cgmcc 2.3989 after 48 hrs by broth microdilution method; assay type: functional; conditions: Lodderomyces parapsilosis, cgmcc 2.3989, 48 h; outline: as §2
[14] = tested on: Candida albicans; test: Fungicidal activity against Candida albicans cgmcc 2.2086 after 96 hrs; assay type: functional; conditions: cgmcc 2.2086, 96 h, read-out: MFC99.9
Outline: (§3)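 After the 48 h, 28 °C broth microdilution in MOPS-buffered RPMI 1640 (inoculum (0.5−1) × 10^3 CFU/mL), 50 μL from each well was plated on YM agar for a further 48 h at 28 °C. MFC is the lowest concentration killing at least 99.9% of cells. Triplicate, three biological replicates.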

[15] = tested on: Candida albicans; test: Fungicidal activity against Candida albicans SP3931 after 96 hrs; assay type: functional; conditions: SP3931, 96 h, read-out: MFC99.9; outline: as §3
[16] = tested on: Candida albicans; test: Fungicidal activity against Candida albicans SP3903 after 96 hrs; assay type: functional; conditions: SP3903, 96 h, read-out: MFC99.9; outline: as §3
[17] = tested on: Candida albicans; test: Fungicidal activity against Candida albicans SP3902 after 96 hrs; assay type: functional; conditions: SP3902, 96 h, read-out: MFC99.9; outline: as §3
[18] = tested on: Candida albicans; test: Fungicidal activity against Candida albicans SP3876 after 96 hrs; assay type: functional; conditions: SP3876, 96 h, read-out: MFC99.9; outline: as §3
[19] = tested on: Candida albicans; test: Fungicidal activity against Candida albicans isolated from alveolar fluid after 96 hrs; assay type: functional; conditions: read-out: MFC99.9; outline: as §3
[20] = tested on: Candida albicans; test: Fungicidal activity against fluconazole-resistant Candida albicans 56452 after 96 hrs; assay type: functional; conditions: Candida albicans, 56452, 96 h; read-out: MFC99.9; outline: as §3
[21] = tested on: Candida albicans; test: Fungicidal activity against fluconazole-resistant Candida albicans 56214 after 96 hrs; assay type: functional; conditions: Candida albicans, 56214, 96 h; read-out: MFC99.9; outline: as §3
[22] = tested on: Candida albicans; test: Fungicidal activity against Candida albicans 14936 after 96 hrs; assay type: functional; conditions: Candida albicans, 14936, 96 h; read-out: MFC99.9; outline: as §3
[23] = tested on: Candida albicans; test: Fungicidal activity against fluconazole-resistant Candida albicans 17546 after 96 hrs; assay type: functional; conditions: Candida albicans, 17546, 96 h; read-out: MFC99.9; outline: as §3
[24] = tested on: Candida tropicalis; test: Fungicidal activity against Candida tropicalis cgmcc 2.1975 after 96 hrs; assay type: functional; conditions: cgmcc 2.1975, 96 h, read-out: MFC99.9
Outline: (§4)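 Wells from the 48 h, 28 °C RPMI 1640/MOPS microdilution plates were plated on YM agar and incubated a further 48 h at 28 °C. MFC is the lowest concentration killing at least 99.9% of cells. Run in triplicate with three biological replicates.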

[25] = tested on: Pichia kudriavzevii; test: Fungicidal activity against Candida krusei cgmcc 2.1857 after 96 hrs; assay type: functional; conditions: cgmcc 2.1857, 96 h, read-out: MFC99.9; outline: as §4
[26] = tested on: Candida parapsilosis; test: Fungicidal activity against Candida parapsilosis cgmcc 2.3989 after 96 hrs; assay type: functional; conditions: Lodderomyces parapsilosis, cgmcc 2.3989, 96 h; read-out: MFC99.9; outline: as §4
[27] = tested on: Candida albicans; test: Antifungal activity against Candida albicans cgmcc 2.2086 in presence of NaCl by broth dilution method; assay type: functional
[28] = tested on: Candida albicans; test: Antifungal activity against Candida albicans cgmcc 2.2086 in presence of KCl by broth dilution method; assay type: functional
[29] = tested on: Candida albicans; test: Antifungal activity against Candida albicans cgmcc 2.2086 in presence of NH4Cl by broth dilution method; assay type: functional
[30] = tested on: Candida albicans; test: Antifungal activity against Candida albicans cgmcc 2.2086 in presence of MgCl2 by broth dilution method; assay type: functional
[31] = tested on: Candida albicans; test: Antifungal activity against Candida albicans cgmcc 2.2086 in presence of CaCl2 by broth dilution method; assay type: functional
[32] = tested on: Candida albicans; test: Antifungal activity against Candida albicans cgmcc 2.2086 in presence of ZnCl2 by broth dilution method; assay type: functional
[33] = tested on: Candida albicans; test: Antifungal activity against Candida albicans cgmcc 2.2086 in presence of FeCl3 by broth dilution method; assay type: functional
[34] = tested on: Candida albicans; test: Antifungal activity against Candida albicans cgmcc 2.2086 in presence of 12.5% human heat-inactivated serum by broth dilution method; assay type: functional
[35] = tested on: Candida albicans; test: Antifungal activity against Candida albicans cgmcc 2.2086 in presence of 25% human heat-inactivated serum by broth dilution method; assay type: functional
[36] = tested on: Candida albicans; test: Antifungal activity against Candida albicans cgmcc 2.2086 in presence of 50% human heat-inactivated serum by broth dilution method; assay type: functional
[37] = tested on: Lipid bilayer; test: Binding affinity to phosphatidylcholine/cholesterol large unilamellar vesicle assessed as induction of calcein leakage at 2 to 32 uM after 15 mins by spectrofluorophotometric method; conditions: 0.25 h
Outline: (§5)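 Large unilamellar vesicles were made from PG/CL/PE (2:1:7), PC/PE/PI/ergosterol (5:4:1:2) or PC/cholesterol (10:1), loaded with 70 mM calcein in Tris/NaCl/EDTA buffer at pH 7.4, frozen and thawed 20 times, and extruded through 100 nm filters. Free dye was removed by gel filtration, and peptide-induced calcein release was measured.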

[38] = tested on: Lipid bilayer; test: Binding affinity to phosphatidylcholine/phosphatidylethanolamine/phosphatidylinositol/ergosterol large unilamellar vesicle assessed as induction of calcein leakage at 2 to 32 uM after 15 mins by spectrofluorophotometric method; outline: as §5
[39] = tested on: Candida albicans; test: Disruption of cytoplasmic membrane electrical potential in Candida albicans cgmcc 2.2086 at MFC after 800 secs by DiSC3-5 dye-based fluorescence spectrophotometric method; assay type: functional, organism-based
Outline: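 Cells were loaded with the membrane potential-sensitive dye DiSC3-5, and its release on peptide treatment (various concentrations, including 1× MBC/MFC) was monitored as increasing fluorescence over 800 s.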

[40] = tested on: Candida albicans; test: Antifungal activity against Candida albicans 58288 after 48 hrs by broth microdilution method; assay type: functional; conditions: Candida albicans, 58288, 48 h; outline: as §1
[41] = tested on: Candida albicans; test: Fungicidal activity against Candida albicans 58288 after 96 hrs; assay type: functional; conditions: Candida albicans, 58288, 96 h; read-out: MFC99.9; outline: as §3

Question: With `OC(Cn1cncn1)(Cn1cncn1)c1ccc(F)cc1F` [FLUCONAZOLE] as the molecule, how does the MIC95 [1] read?
Answer: 1 µM (≈ 0.306 µg/mL)

Question: And the MIC95 [2]?
Answer: 1 µM (≈ 0.306 µg/mL)

Question: What about the MIC95 [3] of the same molecule?
Answer: 16 µM (≈ 4.9 µg/mL)

Question: What about the MIC95 [4] of the same molecule?
Answer: 16 µM (≈ 4.9 µg/mL)

Question: What about the MIC95 [5] of the same molecule?
Answer: > 64 µM

Question: What about the MIC95 [6] of the same molecule?
Answer: 2 µM (≈ 0.613 µg/mL)

Question: And the MIC95 [7]?
Answer: > 64 µM

Question: What about the MIC95 [8] of the same molecule?
Answer: > 64 µM

Question: And the MIC95 [9]?
Answer: 32 µM (≈ 9.8 µg/mL)

Question: What about the MIC95 [10] of the same molecule?
Answer: > 64 µM

Question: And the MIC95 [11]?
Answer: 4 µM (≈ 1.23 µg/mL)

Question: And the MIC95 [12]?
Answer: 64 µM (≈ 19.6 µg/mL)

Question: What about the MIC95 [13] of the same molecule?
Answer: 4 µM (≈ 1.23 µg/mL)

Question: And the MFC [14]?
Answer: 2 µM (≈ 0.613 µg/mL)

Question: And the MFC [15]?
Answer: 64 µM (≈ 19.6 µg/mL)

Question: And the MFC [16]?
Answer: 64 µM (≈ 19.6 µg/mL)

Question: And the MFC [17]?
Answer: > 64 µM

Question: What about the MFC [18] of the same molecule?
Answer: > 64 µM

Question: What about the MFC [19] of the same molecule?
Answer: 8 µM (≈ 2.45 µg/mL)

Question: And the MFC [20]?
Answer: > 64 µM

Question: What about the MFC [21] of the same molecule?
Answer: > 64 µM

Question: What about the MFC [22] of the same molecule?
Answer: > 64 µM

Question: And the MFC [23]?
Answer: > 64 µM

Question: And the MFC [24]?
Answer: 32 µM (≈ 9.8 µg/mL)

Question: And the MFC [25]?
Answer: 64 µM (≈ 19.6 µg/mL)

Question: What about the MFC [26] of the same molecule?
Answer: 8 µM (≈ 2.45 µg/mL)

Question: And the MIC [27]?
Answer: 1 µM

Question: And the MIC [28]?
Answer: 1 µM

Question: What about the MIC [29] of the same molecule?
Answer: 1 µM

Question: What about the MIC [30] of the same molecule?
Answer: 1 µM

Question: And the MIC [31]?
Answer: 1 µM

Question: What about the MIC [32] of the same molecule?
Answer: 1 µM

Question: And the MIC [33]?
Answer: 1 µM

Question: What about the MIC [34] of the same molecule?
Answer: 1 µM

Question: And the MIC [35]?
Answer: 1 µM

Question: And the MIC [36]?
Answer: 2 µM

Question: What about the Activity [37] of the same molecule?
Answer: Not Active

Question: What about the Activity [38] of the same molecule?
Answer: inactive

Question: And the Activity [39]?
Answer: inactive

Question: What about the MIC95 [40] of the same molecule?
Answer: 8 µM (≈ 2.45 µg/mL)

Question: What about the MFC [41] of the same molecule?
Answer: > 64 µM
